# Experimental data from ChEMBL document CHEMBL2163276, “A peptide nucleic acid-aminosugar conjugate targeting transactivation response element of HIV-1 RNA genome shows a high bioavailability in human cells and strongly inhibits tat-mediated transactivation of HIV-1 transcription” (J Med Chem, 2012).
# pIC50: −log10 of the molar value. Calls of active or inactive are those of the source. No cut-off for these calls is given here.
# How the values were obtained:
# [1] = system: Nucleic Acid; test: Binding affinity to HIV1 32-P labeled transactivation response element RNA assessed as gel mobility shift at compound:RNA ratio of 0.5:1 after 1 hr by gel mobility shift assay; type: nucleic-acid assay; conditions: Human immunodeficiency virus 1
# How it was run: (§1)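 10 nM 32P-labelled 82-nt TAR RNA run-off transcript (T7) incubated with conjugate in 50 mM Tris-HCl pH 7.8, 60 mM KCl, 5 mM MgCl2, 1 h at room temperature. Molar ratios of conjugate to RNA were 0–5.0. Samples were run on native 8% polyacrylamide gel in TBE, 100 V, 4 h, room temperature, then PhosphorImager read-out.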
# [2] = system: Nucleic Acid; test: Inhibition of transactivation response element RNA-mediated transcription in HIV1 pseudovirions infected in human CEM cells assessed as reduction in luciferase activity incubated 48 hrs post-infection measured after 72 hrs by reporter gene assay; type: cell-based
# How it was run: (§2)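 CEM 12D7 cells (1×10^6 in 1 mL) infected 2 h with VSV-G-pseudotyped NL4-3.Luc.R-E- virions (14 ng p24), washed and cultured. Conjugate added 48 h post-infection. After 76 h, cells lysed and firefly luciferase measured; IC50 calculated. Mean of two independent experiments.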
# [3] = system: Nucleic Acid; test: Inhibition of transactivation response element RNA-mediated transcription in HIV1 pseudovirions infected in human CEM cells assessed as reduction in luciferase activity at 800 nM incubated 48 hrs post-infection measured after 72 hrs by reporter gene assay; type: cell-based; conditions: Human immunodeficiency virus 1, CCRF-CEM; how it was run: as §2
# [4] = system: Nucleic Acid; test: Effect on HIV1 transactivation response element RNA-mediated LTR expression transfected in human CEM cells at 0.1 to 2 uM after 24 hrs by luciferase reporter gene assay; type: cell-based; conditions: Human immunodeficiency virus 1, CCRF-CEM
# How it was run: (§3)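 CEM cells (0.5×10^6/well) transfected with pHIV-1 LTR-Luc (2 µg) and pRL-SV40 (500 ng), with or without pCMV-Tat (2 µg). Conjugates added 2 h later, and cells grown in RPMI/10% FBS at 37 °C. At 24 h, dual-luciferase read-out; firefly normalised to Renilla and expressed as % of untreated cells. Mean ± SEM of two independent experiments.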
# [5] = system: Nucleic Acid; test: Binding affinity to HIV1 32-P labeled transactivation response element RNA at compound:RNA ratio of 1:1 after 1 hr by gel mobility shift assay; type: nucleic-acid assay; conditions: Human immunodeficiency virus 1; how it was run: as §1
# [6] = system: Nucleic Acid; test: Induction of HIV1 transactivation response element RNA cleavage in presence of metal ion; type: nucleic-acid assay; conditions: Human immunodeficiency virus 1
# [7] = Chemical stability of the compound in aqueous HCl solution after 3 days by HPLC analysis; type: physicochemical; conditions: buffer, 72 h
# How it was run: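 Conjugate held in 0.1 M aqueous HCl at 37 °C for 3 days. HPLC retention time compared with untreated sample.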
# [8] = system: Nucleic Acid; test: Induction of HIV1 transactivation response element RNA cleavage; type: nucleic-acid assay; conditions: Human immunodeficiency virus 1
# [9] = system: CCRF-CEM; test: Cytotoxicity against human CEM cells assessed as inhibition of [3H]thymidine incorporation at 0.1 and 0.5 mM after 48 hrs by scintillation counting; type: cell-based
# How it was run: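 CEM cells grown with conjugate (0.1 and 0.5 mM, dissolved in DMSO; final DMSO 5%) plus [methyl-3H]thymidine 5 µCi/mL for 48 h. Nucleic acids lysed with 1% NP-40, TCA-precipitated onto glass-fibre filters and scintillation counted. Results given as % of DMSO control, from three independent experiments.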
# [10] = system: Nucleic Acid; test: Inhibition of HIV1 transactivation response element RNA-mediated LTR expression transfected in human CEM cells coexpressing CMV-Tat at 0.1 to 2 uM after 24 hrs by luciferase reporter gene assay; type: cell-based; conditions: Human immunodeficiency virus 1, CCRF-CEM; how it was run: as §3
# [11] = system: Nucleic Acid; test: Inhibition of HIV1 transactivation response element RNA-mediated LTR expression transfected in human CEM cells coexpressing CMV-Tat at 1 uM after 24 hrs by luciferase reporter gene assay; type: cell-based; conditions: Human immunodeficiency virus 1, CCRF-CEM; how it was run: as §3
# [12] = system: Nucleic Acid; test: Inhibition of HIV1 transactivation response element RNA-mediated LTR expression transfected in human CEM cells coexpressing CMV-Tat at 1 and 2 uM after 24 hrs by luciferase reporter gene assay; type: cell-based; conditions: Human immunodeficiency virus 1; CCRF-CEM; how it was run: as §3
# [13] = system: CCRF-CEM; test: Cellular uptake in human CEM cells at 1 uM after 12 hrs by confocal microscopic analysis; type: ADME, cell-based
# How it was run: (§4)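 CEM cells incubated 12 h with FITC-labelled conjugate (0.5 and 1 µM) or with 1 µM FITC-labelled naked PNA. Cells then washed, nuclei DAPI-stained, and imaged by confocal microscopy with FITC read at 488 nm.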
# [14] = system: CCRF-CEM; test: Cellular uptake in human CEM cells up to 14 hrs by FACS analysis at 4 degC; type: ADME, cell-based
# How it was run: (§5)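 CEM cells taken in log phase and resuspended at 0.5×10^6 cells/mL in RPMI with 2% FBS, preincubated 30 min at 37 °C. Fluorescein-labelled conjugate added at 50 nM–1 µM and incubated. Cells harvested at 30 min, 3 h and 14 h, washed in PBS and scored for FITC-positive cells by FACScan, with propidium iodide (1 µg/mL) to exclude dead cells.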
# [15] = system: CCRF-CEM; test: Cellular uptake in human CEM cells at 0.5 uM after 12 hrs by confocal microscopic analysis; type: ADME, cell-based; how it was run: as §4
# [16] = system: CCRF-CEM; test: Cellular uptake in human CEM cells at 0.2 uM within 14 hrs by FACS analysis; type: ADME, cell-based; how it was run: as §5
# [17] = system: CCRF-CEM; test: Cellular uptake in human CEM cells at 0.3 uM within 14 hrs by FACS analysis; type: ADME, cell-based; how it was run: as §5
# [18] = Cytotoxicity against human CEM cells assessed as cell viability at 0.2 to 1 uM by propidium iodide-staining based flow cytometric analysis; conditions: CCRF-CEM cells, read-out: Activity
# How it was run: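 CEM cells exposed to labelled conjugate at 0.2–1 µM under uptake-assay conditions. Viability scored by propidium iodide exclusion during flow cytometry.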
# [19] = system: CCRF-CEM; test: Cellular uptake in human CEM cells at 0.2 uM within 30 mins by FACS analysis; type: ADME, cell-based; conditions: 0.5 h; how it was run: as §5
# [20] = system: CCRF-CEM; test: Cellular uptake in human CEM cells up to 14 hrs by FACS analysis at 37 degC; type: ADME, cell-based; how it was run: as §5
# [21] = Cellular uptake in human Huh7.5 cells at 1 uM after 10 hrs by DAPI/WGA-Rhodamine-staining based confocal microscopic analysis in presence of chloroquine; type: ADME, cell-based; conditions: huh-7, 10 h
# How it was run: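 Huh7.5 cells incubated with 1 µM FITC-labelled conjugate, with or without the endosome disruptor chloroquine, for 10 h. Cells then PBS-washed, fixed in 4% paraformaldehyde, stained with WGA-rhodamine (membrane glycoproteins) and DAPI (nuclei), and imaged by confocal microscopy, FITC at 488 nm.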
# [22] = system: CCRF-CEM; test: Cellular uptake in human CEM cells at 50 nM to 1 uM by FACS analysis; type: ADME, cell-based; conditions: 0.05 µM, TDE = time-dependent effect; how it was run: as §5
# [23] = system: CCRF-CEM; test: Cellular uptake in human CEM cells up to 14 hrs by FACS analysis; type: ADME, cell-based; how it was run: as §5
# [24] = system: CCRF-CEM; test: Cellular uptake in human CEM cells at 2 uM after overnight incubation; type: ADME, cell-based
# [25] = Human immunodeficiency virus 1, CCRF-CEM
compound,measurement,setting,value
CO[C@H]1O[C@H](CN)[C@@H](OCCCCCC(=O)NCCN(CC(=O)NCCN(CC(=O)NCCN(CC(=O)NCCN(CC(=O)NCCN(CC(=O)NCCN(CC(=O)NCCN(CC(=O)NCCN(CC(=O)NCCN(CC(=O)NCCN(CC(=O)NCCN(CC(=O)NCCN(CC(=O)NCCN(CC(=O)NCCN(CC(=O)NCCN(CC(=O)NCCN(CC(N)=O)C(=O)Cn2cc(C)c(=O)[nH]c2=O)C(=O)Cn2ccc(N)nc2=O)C(=O)Cn2cc(C)c(=O)[nH]c2=O)C(=O)Cn2cnc3c(N)ncnc32)C(=O)Cn2cnc3c(=O)[nH]c(N)nc32)C(=O)Cn2cnc3c(N)ncnc32)C(=O)Cn2ccc(N)nc2=O)C(=O)Cn2cc(C)c(=O)[nH]c2=O)C(=O)Cn2ccc(N)nc2=O)C(=O)Cn2cnc3c(=O)[nH]c(N)nc32)C(=O)Cn2cnc3c(=O)[nH]c(N)nc32)C(=O)Cn2cnc3c(N)ncnc32)C(=O)Cn2ccc(N)nc2=O)C(=O)Cn2ccc(N)nc2=O)C(=O)Cn2ccc(N)nc2=O)C(=O)Cn2cc(C)c(=O)[nH]c2=O)[C@H](O)[C@H]1N,Activity,[1],50%
same,pIC50,[2]; [25],6.10
same,inhibition,[2]; [25],Dose-dependent effect
same,inhibition,[3],50%
same,Activity,[4],inactive
same,Activity,[5],Active
same,Activity,[6],inactive
same,Stability,[7],Stable
same,Activity,[8],inactive
same,Activity,[9],Non-toxic
same,inhibition,[10],Active
same,inhibition,[11],75%
Cc1cn(CC(=O)N(CCNC(=O)CN(CCNC(=O)CN(CCNC(=O)CN(CCNC(=O)CN(CCNC(=O)CN(CCNC(=O)CN(CCNC(=O)CN(CCNC(=O)CN(CCNC(=O)CN(CCNC(=O)CN(CCNC(=O)CN(CCNC(=O)CN(CCNC(=O)CN(CCNC(=O)CN(CCNC(=O)CN(CCN)C(=O)Cn2cc(C)c(=O)[nH]c2=O)C(=O)Cn2ccc(N)nc2=O)C(=O)Cn2ccc(N)nc2=O)C(=O)Cn2ccc(N)nc2=O)C(=O)Cn2cnc3c(N)ncnc32)C(=O)Cn2cnc3c(=O)[nH]c(N)nc32)C(=O)Cn2cnc3c(=O)[nH]c(N)nc32)C(=O)Cn2ccc(N)nc2=O)C(=O)Cn2cc(C)c(=O)[nH]c2=O)C(=O)Cn2ccc(N)nc2=O)C(=O)Cn2cnc3c(N)ncnc32)C(=O)Cn2cnc3c(=O)[nH]c(N)nc32)C(=O)Cn2cnc3c(N)ncnc32)C(=O)Cn2cc(C)c(=O)[nH]c2=O)C(=O)Cn2ccc(N)nc2=O)CC(N)=O)c(=O)[nH]c1=O,inhibition,[12],inactive
Cc1cn(CC(=O)N(CCN)CC(=O)NCCN(CC(=O)NCCN(CC(=O)NCCN(CC(=O)NCCN(CC(=O)NCCN(CC(=O)NCCN(CC(=O)NCCN(CC(=O)NCCN(CC(=O)NCCN(CC(=O)NCCN(CC(=O)NCCN(CC(=O)NCCN(CC(=O)NCCN(CC(=O)NCCN(CC(=O)NCCN(CC(=O)N[C@@H](CCCCNC(=S)Nc2ccc(-c3c4ccc(=O)cc-4oc4cc(O)ccc34)c(C(=O)O)c2)C(N)=O)C(=O)Cn2cc(C)c(=O)[nH]c2=O)C(=O)Cn2ccc(N)nc2=O)C(=O)Cn2cc(C)c(=O)[nH]c2=O)C(=O)Cn2cnc3c(N)ncnc32)C(=O)Cn2cnc3c(=O)[nH]c(N)nc32)C(=O)Cn2cnc3c(N)ncnc32)C(=O)Cn2ccc(N)nc2=O)C(=O)Cn2cc(C)c(=O)[nH]c2=O)C(=O)Cn2ccc(N)nc2=O)C(=O)Cn2cnc3c(=O)[nH]c(N)nc32)C(=O)Cn2cnc3c(=O)[nH]c(N)nc32)C(=O)Cn2cnc3c(N)ncnc32)C(=O)Cn2ccc(N)nc2=O)C(=O)Cn2ccc(N)nc2=O)C(=O)Cn2ccc(N)nc2=O)c(=O)[nH]c1=O,Drug uptake,[13],Not Active
CO[C@H]1O[C@H](CN)[C@@H](OCCCCCC(=O)NCCN(CC(=O)NCCN(CC(=O)NCCN(CC(=O)NCCN(CC(=O)NCCN(CC(=O)NCCN(CC(=O)NCCN(CC(=O)NCCN(CC(=O)NCCN(CC(=O)NCCN(CC(=O)NCCN(CC(=O)NCCN(CC(=O)NCCN(CC(=O)NCCN(CC(=O)NCCN(CC(=O)NCCN(CC(=O)N[C@@H](CCCCNC(=S)Nc2ccc(-c3c4ccc(=O)cc-4oc4cc(O)ccc34)c(C(=O)O)c2)C(N)=O)C(=O)Cn2cc(C)c(=O)[nH]c2=O)C(=O)Cn2ccc(N)nc2=O)C(=O)Cn2cc(C)c(=O)[nH]c2=O)C(=O)Cn2cnc3c(N)ncnc32)C(=O)Cn2cnc3c(=O)[nH]c(N)nc32)C(=O)Cn2cnc3c(N)ncnc32)C(=O)Cn2ccc(N)nc2=O)C(=O)Cn2cc(C)c(=O)[nH]c2=O)C(=O)Cn2ccc(N)nc2=O)C(=O)Cn2cnc3c(=O)[nH]c(N)nc32)C(=O)Cn2cnc3c(=O)[nH]c(N)nc32)C(=O)Cn2cnc3c(N)ncnc32)C(=O)Cn2ccc(N)nc2=O)C(=O)Cn2ccc(N)nc2=O)C(=O)Cn2ccc(N)nc2=O)C(=O)Cn2cc(C)c(=O)[nH]c2=O)[C@H](O)[C@H]1N,Drug uptake,[14],Active
same,Drug uptake,[13],99%
same,Drug uptake,[15],90%
same,Drug uptake,[16],85%
same,Drug uptake,[17],100%
same,viability at 1 µM,[18],> 95%
same,Drug uptake,[19],10%
same,Drug uptake,[20],Active
same,Drug uptake,[21],Active
same,Drug uptake,[22],tde
same,Drug uptake,[23],Dose-dependent effect
Cc1cn(CC(=O)N(CCNC(=O)CN(CCNC(=O)CN(CCNC(=O)CN(CCNC(=O)CN(CCNC(=O)CN(CCNC(=O)CN(CCNC(=O)CN(CCNC(=O)CN(CCNC(=O)CN(CCNC(=O)CN(CCNC(=O)CN(CCNC(=O)CN(CCNC(=O)CN(CCNC(=O)CN(CCNC(=O)CN(CCNC(=O)CCC(=O)NCCCCCCO[C@@H]2[C@@H](O)[C@H](N)C[C@H](N)[C@H]2O[C@H]2O[C@H](CN)[C@@H](O)[C@H](O)[C@H]2N)C(=O)Cn2cc(C)c(=O)[nH]c2=O)C(=O)Cn2ccc(N)nc2=O)C(=O)Cn2ccc(N)nc2=O)C(=O)Cn2ccc(N)nc2=O)C(=O)Cn2cnc3c(N)ncnc32)C(=O)Cn2cnc3c(=O)[nH]c(N)nc32)C(=O)Cn2cnc3c(=O)[nH]c(N)nc32)C(=O)Cn2ccc(N)nc2=O)C(=O)Cn2cc(C)c(=O)[nH]c2=O)C(=O)Cn2ccc(N)nc2=O)C(=O)Cn2cnc3c(N)ncnc32)C(=O)Cn2cnc3c(=O)[nH]c(N)nc32)C(=O)Cn2cnc3c(N)ncnc32)C(=O)Cn2cc(C)c(=O)[nH]c2=O)C(=O)Cn2ccc(N)nc2=O)CC(N)=O)c(=O)[nH]c1=O,Drug uptake,[24],30%
